Experimental data as given in article PMC10823175 (Proceedings of the National Academy of Sciences of the …, 2024).
Marks after values point to notes of the source that are not given here.

Assays:
4T1-526 mammary tumors = assay: 4T1-526 mammary fat pad tumor growth; assay type: in vivo, BALB/c mice
[1] = test system: MDA-MB-231, 4T1, MRC-5 cells; assay: Western blot of c-MYC, cyclin D1 and PARP; assay type: cell-based; details: MDA-MB-231 or 4T1 cancer cells; MG-002, CR-1-31B 100 nM, DXR 0.5 µg/mL; 24 h
eIF4A1 [2] = target: T1, eIF4A1 (Homo sapiens, UniProt P60842); assay type: binding; details: for RNA template selectivity of compound-induced eIF4A1 clamping: 10 µM, poly (AG)8 vs poly (UC)8 RNA
T1 sequence (P60842 whole entry): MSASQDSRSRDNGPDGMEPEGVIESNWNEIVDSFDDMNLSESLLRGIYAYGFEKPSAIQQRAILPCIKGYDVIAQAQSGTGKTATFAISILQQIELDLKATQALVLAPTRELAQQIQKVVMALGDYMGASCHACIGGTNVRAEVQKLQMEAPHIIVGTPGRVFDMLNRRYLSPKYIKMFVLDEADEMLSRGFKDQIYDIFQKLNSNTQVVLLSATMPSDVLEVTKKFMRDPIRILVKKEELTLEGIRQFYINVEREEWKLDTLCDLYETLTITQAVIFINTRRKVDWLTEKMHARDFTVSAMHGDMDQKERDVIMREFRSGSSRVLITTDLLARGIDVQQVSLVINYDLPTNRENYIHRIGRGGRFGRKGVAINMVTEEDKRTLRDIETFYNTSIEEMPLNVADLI
Procedure, shortened: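 Clamping: 1 mM AMPPNP, ΔmP versus DMSO, n = 3 ±SD. Dissociation: complexes with 1 mM ATP, 30 min RT dark, then 1,000-fold excess unlabeled poly(AG)8, polarization over time; one-phase-decay half-life, 95% CI errors.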

eIF4A1 [3] = target: T1, eIF4A1; assay: Differential scanning fluorimetry of eIF4A1; assay type: binding; details: eIF4A1 8 µM, compound 15 µM, 15 µM poly (AG)8, 1 mM AMPPNP
Procedure, shortened: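 His6-eIF4A1 (E. coli BL21(DE3), Ni-NTA then Q-Sepharose) at 8 µM with 15 µM test compound or DMSO. Heated 37 to 75 °C at 1 °C/min; ΔT50 from the unfolding midpoint; n = 3 ±SD.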

[4] = test system: cap-dependent (FLuc) translation; assay: In vitro translation in Krebs-2 extracts with bicistronic reporter mRNA; assay type: biochemical; details: read-out: IC50 toward inhibition of FLuc synthesis from (CAG)-FF/HCV-IRES/Ren mRNA, n = 2 ±SD
[5] = Plasma protein binding, mouse; assay type: in vitro ADME
[6] = Plasma protein binding, human; assay type: in vitro ADME
[7] = test system: mRNA translation in 4T1-526 cells; assay: Puromycin incorporation in 4T1-526 cells; assay type: cell-based; details: read-out: IC50 for inhibition of mRNA translation
4T1-526 cells = assay: Cell death of 4T1-526 cells; assay type: cell-based; details: 72h exposure at IC50 doses
[8] = delivered IV 1 mg/kg; cited from earlier work

For `COc1cccc2c1C(=O)c1c(O)c3c(c(O)c1C2=O)C[C@@](O)(C(=O)CO)C[C@@H]3O[C@H]1C[C@H](N)[C@H](O)[C@H](C)O1` [DXR, doxorubicin], which “primary tumor response, monotherapy versus combination” value (4T1-526 mammary tumors; 0.5 mg/kg MG-002 PO, 2.5 mg/kg DXR IP, every 3 d) is on record?
Its value is “equally responsive”.

What about the “cleavage of PARP” value [1] of the same molecule?
Its value is “cleavage of PARP was observed”.

With `CC(/C=C/C(C)=C/[C@@H]1Cc2nc(cs2)[C@@H](C)C[C@@H](N)CC(=O)O[C@@H](C)C/C(C)=C/C=C\C(=O)O1)=C\CN(C)C` [PatA, pateamine A] as the molecule, how does the “RNA template selectivity of compound-induced eIF4A1 clamping” value (eIF4A1 [2]) read?
The value was “stabilized binding of eIF4A1 to both polypurine and polypyrimidine RNA templates”.

And the “transition midpoint temperature shift (ΔT50)” value (eIF4A1 [3])?
The value was 10 °C.

With `COc1cc2c(c(OC)n1)[C@]1(O)[C@H](O)[C@H](CN(C)C)[C@@H](c3ccccc3)[C@]1(c1ccc(C#N)cc1)O2` [eFT226] as the molecule, how does the “RNA template selectivity of compound-induced eIF4A1 clamping” value (eIF4A1 [2]) read?
Its value is “discriminated between poly (AG)8 and poly (UC)8 RNA templates”.

And the “half-life of complexes, fold less than those formed with MG-002” value (eIF4A1 [2]; poly (AG) RNA)?
Its value is “approximately 2.5 fold”.

And the “transition midpoint temperature shift (ΔT50)” value (eIF4A1 [3])?
The value was 7 °C.

And the IC50 [4]?
The IC50 was 813 ± 91 nM.

What about the “Plasma protein binding (% bound) Mouse” value [5] of the same molecule?
Its value is 73.4 ± 1.1 % bound.

And the “Plasma protein binding (% bound) Human” value [6]?
Its value is 79.4 ± 0.3 % bound.

What about the IC50 [7] of the same molecule?
Its IC50 is ~8 nM.

What about the “tumor growth after intraperitoneal or intravenous delivery” value (4T1-526 mammary tumors; intraperitoneal or intravenous delivery) of the same molecule?
The value was “similarly delayed tumor growth”.

What about the cell death (4T1-526 cells) of the same molecule?
The cell death was “Significant cell death”.

And the “T1/2 (h)” value [8]?
The value was 10.9^§ h.
